Results of several laboratories.
Protocols differ between the studies behind these lines.
Organism: Bacillus subtilis
Observed: microbial growth

Oc1cc(Cl)ccc1Oc1ccc(Cl)cc1Cl
MIC: 1.8 µg/mL

CCCCCCCCCCCC(=O)C(F)(F)P(=O)(O)O
MIC (ATCC23857): > 200 µg/mL

CCC1C(=NOCc2cn(-c3ccccc3)nn2)CC(c2ccccc2)OC1c1ccccc1 (stereo not shown)
MIC (broth dilution; MTCC121; 24 h): 25 µg/mL

CO[C@@H]1[C@@H](OC(N)=O)[C@@H](O)[C@H](Oc2ccc3c(O)c(NC(=O)c4ccc(O)c(CC=C(C)C)c4)c(=O)oc3c2C)OC1(C)C
MIC (broth dilution; ATCC6633): < 6.25 µM

CCCCCCCCCC(=O)N[C@@H](Cc1c[nH]c2ccccc12)C(=O)N[C@H](CC(N)=O)C(=O)N[C@@H](CC(=O)O)C(=O)N[C@@H]1C(=O)NCC(=O)N[C@@H](CCCN)C(=O)N[C@@H](CC(=O)O)C(=O)N[C@H](C)C(=O)N[C@@H](CC(=O)O)C(=O)NCC(=O)N[C@H](CO)C(=O)N[C@@H]([C@H](C)CC(=O)O)C(=O)N[C@@H](CC(=O)c2ccccc2N)C(=O)O[C@@H]1C
MIC (broth dilution; 168): 0.25 µg/mL

CCCCCCCCCCCC(=O)OC[C@H]1O[C@@H](n2cc(C)c(=O)[nH]c2=O)C[C@@H]1OC(=O)c1ccc(C(C)(C)C)cc1
MIC (broth dilution): 1 µg/mL

CCCCCCCCCCCCCCCC(=O)NP(=O)(O)O
MIC (ATCC23857): > 200 µg/mL

Cc1c(NN=C(C#N)C2=NC(=O)CS2)c(=O)n(-c2ccccc2)n1C
MIC (broth dilution): 0.98 µg/mL

CC1C(=NOCc2cn(-c3ccccc3)nn2)CC(c2ccccc2)OC1c1ccccc1 (stereo not shown)
MIC (broth dilution; MTCC121; 24 h): 50 µg/mL

CCCCCCCC(=O)CP(=O)(O)O
MIC (ATCC23857): > 200 µg/mL
